Published values collected from several papers.
Each line is one published result; the experiments were not run side by side.
Target: Protein kinase C iota type (PRKCI, Homo sapiens, UniProt P41743)
One construct used (P41743 1-596): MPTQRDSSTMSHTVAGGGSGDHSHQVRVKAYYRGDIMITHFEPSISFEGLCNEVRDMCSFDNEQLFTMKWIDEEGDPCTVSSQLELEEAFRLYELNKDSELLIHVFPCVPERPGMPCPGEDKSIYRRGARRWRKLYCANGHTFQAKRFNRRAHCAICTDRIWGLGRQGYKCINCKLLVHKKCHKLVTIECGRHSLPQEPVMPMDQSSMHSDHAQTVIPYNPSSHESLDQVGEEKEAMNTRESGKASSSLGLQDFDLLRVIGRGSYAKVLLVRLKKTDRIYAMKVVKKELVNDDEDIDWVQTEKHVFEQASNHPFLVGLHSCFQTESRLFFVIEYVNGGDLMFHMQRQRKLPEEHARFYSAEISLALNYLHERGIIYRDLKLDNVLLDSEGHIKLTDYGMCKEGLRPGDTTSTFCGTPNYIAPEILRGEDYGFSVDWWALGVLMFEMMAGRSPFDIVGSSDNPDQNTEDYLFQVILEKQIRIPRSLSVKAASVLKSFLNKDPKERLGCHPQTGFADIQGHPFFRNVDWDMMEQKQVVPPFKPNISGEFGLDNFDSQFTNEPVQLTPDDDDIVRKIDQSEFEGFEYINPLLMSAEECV

For `CN(C)c1nccc(-c2cnn3ncccc23)n1`, the remaining binding was 81% (binding; 1 µM).
The remaining binding of `COc1ncc2cc3ccccc3nc2c1C#N` is reported as 100% (cell-free assay, competition with immobilised ligand; 5 µM).
`c1cncc(-c2cccc(Nc3nccc(NC4CCCCC4)n3)c2)c1` gave a remaining binding of 78% (binding, competition with immobilised ligand; 10 µM).
The remaining binding of `O=C1NC(c2ccccn2)Sc2ccccc21` (stereo not drawn) is reported as 72% (cell-free assay, competition with immobilised ligand; 1 µM).
`COc1cnc(Nc2cccc(S(N)(=O)=O)c2)nc1N1CCN(c2ccccc2)C(=O)C1` gave a remaining binding of 96% (binding, competition with immobilised ligand; 1 µM).
`C[C@H]1CCN(c2nccc(-c3cnn4ncccc34)n2)C1` gave a remaining binding of 59% (binding; 1 µM).
`CN(C)c1ncnc(-c2ccc3nc(Nc4cc(CN5CCN(C(=O)CC(F)(F)F)CC5)ccn4)[nH]c3c2)c1Cl` gave a remaining binding of 79% (cell-free assay, competition with immobilised ligand; 1 µM).
`O=C(NCC1CCOCC1)c1n[nH]cc1NC(=O)c1c(F)cccc1F` gave a remaining binding of 73% (binding, competition with immobilised ligand; 1 µM).
`O=C(c1ccc(Nc2ncc(Cl)c(-c3ccc(Cl)s3)n2)cc1)N1CCC(N2CCCC2)CC1` gave a remaining binding of 98% (binding, competition with immobilised ligand; 1 µM).
For `NS(=O)(=O)c1cc(NC(=O)C2(c3ccccc3Cl)CC2)ccc1Oc1cccc(Cl)c1`, the remaining binding was 98% (cell-free assay, competition with immobilised ligand; 1 µM).
For `Cc1cnc(Nc2ccc(C(=O)N3CCC(N4CCCC4)CC3)cc2)nc1-c1cc2ccccc2s1`, the remaining binding was 83% (binding, competition with immobilised ligand; 1 µM).
`O=C(O)[C@H]1[C@H](Cn2nnc3ccccc3c2=O)CC[C@@H]1C(=O)c1ccc(OCCC2CCOCC2)cc1` gave a remaining binding of 66% (cell-free assay, competition with immobilised ligand; 1 µM).
`F[C@@H]1CCN(c2nccc(-c3cnn4ncccc34)n2)C1` has a remaining binding of 100% (binding; 1 µM).
For `Nc1ncc2c(n1)-c1c([nH]c3ccc(C#CC4CC4)cc13)CCCC2`, the remaining binding was 89% (binding, competition with immobilised ligand; 1 µM).
The remaining binding of `C[C@@H](c1ccc(-n2cnc3c(N)ncnc32)cc1)N1CCc2nn(C)c(Cc3ccccc3)c2C1=O` is reported as 82% (binding, competition with immobilised ligand; 0.1 µM).
The remaining binding of `Cc1cnn2ncc(-c3ccnc(N(C)C)n3)c2c1` is reported as 81% (binding; 1 µM).
With `CC(=O)N1CCC(c2ccc(C(=O)NC(=N)N)cc2C(F)(F)F)CC1` the remaining binding was 100% (cell-free assay, competition with immobilised ligand; 1 µM).
For `CN(C)c1ncc(F)c(-c2cnn3ncccc23)n1`, the remaining binding was 100% (binding; 1 µM).
For `C[C@@H]1CN(c2cc(-c3n[nH]c4ccc(OC5(C)CC5)cc34)ncn2)C[C@H](C)O1`, the remaining binding was 80% (cell-free assay, competition with immobilised ligand; 0.1 µM).
For `c1cnn2ncc(-c3ccnc(N4CCC45COC5)n3)c2c1`, the remaining binding was 58% (binding; 1 µM).
The remaining binding of `O=C(c1ccc(Nc2ncc(Cl)c(-c3cc4ccccc4s3)n2)cc1)N1CCC(N2CCCC2)CC1` is reported as 72% (binding, competition with immobilised ligand; 1 µM).
